Shown are actives, neighbours in structure and some others; about 4.4% of the full set was active somewhere.
AI-2 QS modul: Vibrio harveyi AI-2 quorum sensing modulation | actives 0.4% (n = 300,000) | Vibrio harveyi JMH597 AI-2 luminescence/OD600 ratio, 9 h; hits give low values; strain lacks LuxN and CqsS sensors; 0 = neutral-control median | activity change, % at 7.5 µM | AID 2094; in the data active = activity change below about -75%, passing the limit was not always enough;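 also: luminescence divided by OD600 gain over 9 h not by final OD600 alone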
MsrA inh: bovine MsrA inhibition. purified bovine MsrA, absorbance read-out. inhibition, % at 15.5 µM. actives 0.75% (n = 360,000). AID 651718; in the data active = inhibition above about 4.5%;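 also: 0% = vehicle wells with enzyme and 100% = reference inhibitor wells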
AHR act: activates the human aryl hydrocarbon receptor; AID 2796; AHR-responsive luciferase reporter cells, luminescence; P35869; actives 2.5% (n = 320,000); activation, % at 5 µM; in the data active = activation above about 47%;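 also: 0% = vehicle wells and 100% = reference agonist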
Tb MetRS inh: blocks T. brucei methionyl-tRNA synthetase activity; purified T. brucei MetRS, ATP depletion, Kinase-Glo luminescence; inhibition, % at 11.9 µM; actives 0.4% (n = 360,000); AID 624268;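 active = inhibition above a per-plate cutoff of the control wells' mean inhibition plus 3 SD, cut at about 5.5% in these data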;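 also: 0% = DMSO wells median and 100% = median of wells with control inhibitor compound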
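Material: T. brucei methionyl-tRNA synthetase, purified; reagent: substrates ATP, L-methionine and bulk Escherichia coli tRNA; dosing: 11.9 µM single point; timing: 15 min plus 2 h at 25 °C; detection: luminescence of leftover ATP; evaluation: % inhibition; control set: DMSO-only wells as low control; replicates: singlicate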
m5-HT2A agonist: agonists of mouse serotonin 5-HT2A receptor (HTR2A); P35363; CHO-K1 mHTR2A beta-arrestin complementation, luminescence; percent of 30 µM serotonin response; activation, % at 7.6 µM; actives 0.66% (n = 360,000); AID 624169;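 active = activation above a run cutoff, the mean activation of all tested compounds plus 3 SD, cut at about 14% in these data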;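 also: 0% = plate median of compound wells and 100% = 30 µM serotonin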
Target sequence (P35363 whole entry, looked up): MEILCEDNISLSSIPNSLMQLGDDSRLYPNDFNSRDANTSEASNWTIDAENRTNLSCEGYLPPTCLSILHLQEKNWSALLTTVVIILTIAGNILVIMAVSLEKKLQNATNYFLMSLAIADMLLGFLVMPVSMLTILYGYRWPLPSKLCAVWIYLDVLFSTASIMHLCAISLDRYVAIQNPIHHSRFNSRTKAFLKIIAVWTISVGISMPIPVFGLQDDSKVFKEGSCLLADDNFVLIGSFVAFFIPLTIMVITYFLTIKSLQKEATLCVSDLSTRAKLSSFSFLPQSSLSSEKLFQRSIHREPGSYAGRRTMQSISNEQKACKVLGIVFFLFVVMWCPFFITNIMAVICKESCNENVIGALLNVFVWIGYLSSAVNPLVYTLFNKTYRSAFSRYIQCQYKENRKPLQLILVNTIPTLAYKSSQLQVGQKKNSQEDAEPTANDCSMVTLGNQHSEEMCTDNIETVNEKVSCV
bovine MsrA act: activators of bovine methionine sulfoxide reductase A; activation, % at 10.6 µM; purified bovine MsrA, absorbance read-out; actives 0.3% (n = 360,000); in the data active = activation above about 7.5%;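 also: 0% = vehicle and 100% = reference activator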
AHR act confirm: confirmation of human aryl hydrocarbon receptor activators; human cells, AHR-responsive luciferase reporter, luminescence; actives 87% (n = 2,300); activation, % at 9 µM; shares compounds with AHR act; in the data active = activation above about 49%;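 also: HepG2 hepatoma cells carrying a DRE-driven firefly luciferase reporter; 0% = vehicle wells and 100% = reference agonist wells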
PXR act counter: counter-screen for AHR activators: human PXR activators; actives 88% (n = 2,300); AID 434939; cell-based PXR reporter, luciferase luminescence; activation, % at 11.6 µM; shares compounds with AHR act; in the data active = activation above about 11%;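 also: human hepatoma DPX-2 cells expressing full-length human PXR; 0% = DMSO and 100% = reference agonist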
* = called active by the depositor; . = no result shown.

SMILES	AI-2 QS modul	MsrA inh	AHR act	Tb MetRS inh	m5-HT2A agonist	bovine MsrA act	AHR act confirm	PXR act counter
O=[N+]([O-])c1cccc2ccc(/C=C/c3ccc(F)cc3)nc12	30	1	186*	-1	-7	-1	229*	19*
O=[N+]([O-])c1ccc(Cl)cc1CNc1ccc(F)c(F)c1	-11	0	106*	-1	-3	-5	80*	20*
Cc1ccc(N(CCC#N)C(=O)COC(=O)C2CCN(S(=O)(=O)c3ccc(C)c(C)c3)CC2)cc1	19	0	-1	0	0	0	.	.
CCOC(=O)CN1C(=O)[C@]2(OCCC=C[C@H]2C)c2cc(OC)ccc21	.	2	.	.	.	.	.	.
CC(C)C[C@H]1COc2ccc(Cl)cc2S(=O)(=O)N1	.	0	.	.	.	.	.	.
COc1ccc2[nH]c3c(=O)n4c(nc3c2c1)SCCC4	12	4	25	-1	5	-3	.	.
COC(=O)c1cc2c(c3c4cc(OC)ccc4n(S(=O)(=O)c4ccc(C)cc4)c13)C(=O)N(C)C2	.	0	.	.	.	.	.	.
COc1ccc(C)cc1NC(=O)COC(=O)c1ccc([N+](=O)[O-])o1	5	0	-2	-1	8	0	.	.
O=C(Nc1ccc(F)cc1)c1cnc(-c2ccccc2)nc1-c1ccccc1	20	0	124*	0	0	-2	53*	81*
COc1ccc(C(=O)c2oc3ccccc3c2N)cc1	-7	0	82*	0	-1	-2	133*	12*
COc1ccc(Nc2ncnc3ccc(Br)cc23)cc1OC	2	.	86*	0	1	-3	72*	18*
O=C(Nc1ccc(Br)cc1)c1ccc(Br)c(S(=O)(=O)Nc2cccnc2)c1	-45	0	98*	0	7	0	56*	6
Cc1nc(N)c(C#N)c(-c2cccnc2)c1C	41	1	11	0	2	-2	.	.
CN(C)/C=N/c1ncc(C(=O)c2ccc(-c3ccccc3)cc2)s1	17	1	1	0	-2	-4	.	.
COCC(=O)N1CCC2CC1c1c(-c3ccc(C(F)(F)F)cc3)cccc12 (stereo not drawn)	.	0	.	-1	0	-8	.	.
CCOc1ccc(NC(=S)N(CCc2c(C)[nH]c3ccc(C)cc23)Cc2ccco2)cc1	8	-2	86*	-1	6	1	67*	91*
c1ccc(-c2noc(-c3cccc4ccccc34)n2)nc1	-7	0	103*	0	2	-2	21	10
COc1ccc(C(=O)N2CCN(c3ccc(NC(=O)c4ccco4)cc3)CC2)cc1	13	2	-2	0	4	-2	.	.
NC(=S)N/N=C/c1ccc(-c2cc(Cl)c(Cl)cc2Cl)o1	46	-1	108*	0	7	-1	102*	22*
CCOC(=O)N[C@@H](CC(C)C)C(=O)N1CCC[C@H]1C(=O)NCc1ccccc1	.	0	.	.	.	.	.	.
O=C(CSc1nccc(=O)[nH]1)Nc1cccc2ccccc12	9	-2	-1	0	3	-3	.	.
O=c1nc2sc3ccccc3n2c(=O)n1-c1cccc(Cl)c1	-7	.	81*	-1	2	-10	115*	33*
CCCNC(=O)COC(=O)c1n[nH]c2ccccc12	-10	0	4	0	1	-3	.	.
O=C(CC1Sc2ccccc2NC1=O)Nc1ccccc1[N+](=O)[O-] (stereo not drawn)	26	-1	152*	-1	7	-8	111*	38*
CN(C)CCCNC(=S)NCC(c1ccc(Cl)cc1Cl)c1c[nH]c2ccccc12 (stereo not drawn)	12	-1	12	0	-8	-1	.	.
SMILES	AI-2 QS modul	MsrA inh	AHR act	Tb MetRS inh	m5-HT2A agonist	bovine MsrA act	AHR act confirm	PXR act counter
CN(C)c1ccc(C(=O)OCC(=O)N2CCCCCC2)cc1	11	3	1	-1	8	-5	.	.
Cc1ccc(-c2cc(-c3ccc(C)o3)nc(N)c2C#N)cc1	17	0	3	-2	-1	-9	.	.
O=C(Nc1ccccc1)c1oc2ccccc2c1NC(=O)C1CC1	4	2	103*	0	-9	5	-3	51*
O=C1CCN(Cc2ccccc2)C=C1c1ccc(C(F)(F)F)cc1	.	2	108*	0	1	-4	102*	119*
c1ccc(-c2n[nH]c(-c3ccccn3)n2)cc1	30	0	90*	-2	6	-11	81*	24*
Oc1c(CN2CCOCC2)cc(CN2CCOCC2)c(O)c1O	.	0	.	0	-1	-5	.	.
Cn1c(NCc2cccnc2)nc2cc(-c3ccc(C(=O)N4CCOCC4)cc3)sc2c1=O	.	1	.	0	3	-12	.	.
CCOc1ccc(NC(=O)CN(C)C(=O)c2cc3c(s2)CCCCC3)cc1OCC	21	0	6	0	4	-7	.	.
Cc1ccc(C#N)c(SCc2cccc(Br)c2)n1	20	-1	-1	0	-4	-2	.	.
O=C(/C=C/c1ccc(Cl)c([N+](=O)[O-])c1)Nc1ccc(N2CCCC2)cc1	13	0	84*	-1	-4	-5	95*	18*
CC(=O)Nc1ccc(N=NC2C(=O)N(C(N)=S)N=C2C)cc1 (stereo not drawn)	0	3	104*	-1	6	-11	112*	16*
S=c1[nH]nc(-c2ccccn2)n1/N=C/c1cccs1	27	1	1	-1	-3	-3	.	.
C=CCn1c(=N)n(CC(=O)c2ccc(Br)cc2)c2ccccc21	21	1	86*	2	4	-2	96*	31*
NNc1ccc2nncn2n1	-5	0	10	-1	1	-2	.	.
CCCCCCOc1ccc(/C=N/NC(=O)C2CC2)cc1	37	-1	.	0	3	-3	.	.
Cc1cccc2c1-c1sc(C(=O)Nc3nccs3)cc1CO2	18	0	149*	0	6	1	110*	22*
c1ccc(-c2nc3ccccc3c3nncn23)cc1	15	0	97*	0	4	-4	123*	20*
N=C(N)Sc1nc(N2CCCCC2)nc(N2CCCCC2)n1	12	-1	-4	0	3	-5	.	.
COc1cc2ccccc2nn1	9	0	4	-1	5	-5	.	.
CC(C)c1ccc(NC(=O)c2sccc2-n2cccc2)cc1	20	-1	84*	0	2	-2	113*	46*
O=C(NCc1cccnc1)c1cnc2sccn2c1=O	16	4	81*	0	5	-7	40	4

Bioassay records: PubChem BioAssay, several laboratories
